# MrgX1 ag: activates human MrgX1 receptor signaling | Q96LB2 | AID 588627 | 310,000 compounds, 0.44% hits | B-score at 10 µM | MrgX1-HEK293 cells, Fluo-4 calcium fluorescence, agonist mode; stronger effect = higher value;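 active = calcium response B-score plate-corrected fluorescence ratio at least 3 library SD, with starting fluorescence B-score inside 5 SD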
# Target sequence (Q96LB2 whole entry, looked up): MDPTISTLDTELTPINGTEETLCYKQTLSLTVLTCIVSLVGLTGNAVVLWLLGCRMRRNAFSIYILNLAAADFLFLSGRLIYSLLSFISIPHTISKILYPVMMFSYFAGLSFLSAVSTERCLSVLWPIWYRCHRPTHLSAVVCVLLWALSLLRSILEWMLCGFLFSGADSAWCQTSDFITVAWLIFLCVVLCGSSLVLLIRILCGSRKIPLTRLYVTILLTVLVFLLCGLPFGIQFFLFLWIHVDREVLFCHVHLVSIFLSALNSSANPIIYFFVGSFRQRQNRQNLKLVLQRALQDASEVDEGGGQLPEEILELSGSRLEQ
#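 Test system: HEK293 cells stably expressing human MrgX1 receptor; Input: fifteen thousand cells per well; Dosing: compound delivered in addition one of three; Schedule: overnight seeding, then 1 h dark dye loading; Technique: Fluo-4 NW calcium fluorescence; Measure: B-scored fluorescence response ratio; Controls: positive and negative controls per plate.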
# MrgX1 antagonist: human MrgX1 receptor antagonism, primary screen. MRGX1-HEK293 calcium flux, Fluo-4, BAM8-22 antagonism; stronger effect = lower value. B-score at 10 µM. 310,000 compounds, 1.3% hits. AID 588676;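 active = calcium-response B-score plate-corrected more than 3 library SD below zero, starting fluorescence within 5 deviations, no agonist response on first addition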;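 note: peak minus trough fluorescence over baseline after final BAM8-22 challenge near maximal dose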
# RGS4 act: RGS4 potentiation or activation; 310,000 compounds, 0.92% hits; B-score at 10 µM; HEK293 M3R/inducible RGS4, carbachol calcium flux Fluo4; stronger effect = lower value;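 active = B-score of the integrated calcium signal more than 4 SD below the library mean, with starting fluorescence not abnormally high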;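 note: negative B-score means reduced calcium response which marks RGS4 activation or potentiation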
#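 Also added: carbachol at ECmax as muscarinic agonist stimulus; Assay system: HEK293 cells with stable M3R and inducible RGS4; Timing: overnight RGS4 induction, 30 min dye load 37 °C, 20 min compound RT; Measured by: Fluo4-AM (2 µM) calcium-flux fluorescence, kinetic read.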
# PHOSPHO1 inh: inhibitors of human PHOSPHO1 phosphatase | Q8TCT1 | recombinant PHOSPHO1, absorbance phosphatase assay | inhibition, % at 13.3 µM | 290,000 compounds, 1.1% hits; in the data active = inhibition above about 60%
# MrgX1 allo act: allosterically activates human MrgX1 receptor signaling; B-score at 10 µM; MrgX1-HEK293, Fluo-4 calcium flux, FDSS; stronger effect = higher value; 310,000 compounds, 0.63% hits; AID 588675;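 active = plate-corrected calcium response at least 3 library SD above typical, normal starting fluorescence, not activating the receptor alone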;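 note: compound read alongside a low EC10 to EC30 dose of BAM8-22 agonist; peak minus trough fluorescence over baseline measured at the second addition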
# RGS4 block: inhibitors of human RGS4 | 310,000 compounds, 0.45% hits | HEK293 M3R/RGS4 inducible, Fluo-4 calcium flux; stronger effect = higher value; triggered by carbachol at its EC20 | B-score at 10 µM | P49798 | AID 463165;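 active = B-score, a plate-corrected calcium signal, over three deviations above library mean, with baseline fluorescence within five deviations of library mean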;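 note: RGS4 expression induced by doxycycline in cells with stable M3 receptor; B-score is computed from the integrated fluorescence ratio over baseline after carbachol; higher B-score means a larger calcium signal and so more RGS4 inhibition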
# Target sequence (P49798 whole entry, looked up): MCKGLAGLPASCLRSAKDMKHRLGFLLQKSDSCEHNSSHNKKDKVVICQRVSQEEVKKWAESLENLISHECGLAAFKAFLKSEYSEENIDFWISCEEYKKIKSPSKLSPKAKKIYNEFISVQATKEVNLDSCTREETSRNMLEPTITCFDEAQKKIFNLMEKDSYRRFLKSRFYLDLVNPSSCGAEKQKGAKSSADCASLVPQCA
# MrgX1 ant reconf: reconfirmed antagonist of human MrgX1 receptor signaling; remaining BAM8-22 calcium response % of control (stronger effect = lower value), % at 10 µM; shares compounds with MrgX1 antagonist; 2,300 compounds, 19% hits; MrgX1-HEK293, BAM8-22 calcium flux, Fluo-4; stronger effect = lower value;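 active = remaining agonist calcium response no higher than 100% minus 3 SD of agonist-only control wells, with starting fluorescence near control levels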;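 note: agonist BAM8-22 given at a near maximal EC90 to ECmax level; peak minus minimum fluorescence divided by baseline after agonist addition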
# HEK293 Ca flux: counter-screen for MrgX1 antagonists: effect in parental HEK293 cells. shares compounds with MrgX1 antagonist. Fluo-4 calcium fluorescence, FDSS. fluorescence ratio F(max-min)/F0 at 10 µM. 4,000 compounds, 2% hits;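 active = duplicate-averaged calcium fluorescence ratio at least three times the standard deviation of buffer wells, a nonspecific response in parental cells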
# HEK293 Ca counter: MrgX1 allosteric activator counter-screen hit in parental HEK293 cells | AID 624114 | shares compounds with MrgX1 antagonist | parental HEK293 calcium flux, Fluo-4 fluorescence ratio; stronger effect = higher value | fluorescence ratio F(max-min)/F0 at 10 µM | 4,000 compounds, 0.4% hits;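 active = calcium fluorescence ratio, averaged over duplicates, at least 3 SD of the buffer-well ratio, meaning a nonspecific response in receptor-free cells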;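 note: untransfected parental HEK293 lacking MrgX1 used as counterscreen for MrgX1 allosteric activators; fluorescence change taken during the second addition on a kinetic imager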
# HEK293 Ca cntr2: MrgX1 activator counter-screen hit in parental HEK293 cells | shares compounds with MrgX1 antagonist | AID 624115 | Fluo-4 calcium fluorescence (FDSS); stronger effect = higher value | fluorescence ratio F(max-min)/F0 at 10 µM | 4,000 compounds, 8.7% hits;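 active = calcium fluorescence ratio at least three times the spread of buffer wells, meaning a non-specific response in parental cells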
# Numbers without * were called inactive; i = inactive; . = not tested or not shown. An excerpt weighted towards active compounds, which were near 4.5% of everything screened.
SMILES,MrgX1 ag,MrgX1 antagonist,RGS4 act,PHOSPHO1 inh,MrgX1 allo act,RGS4 block,MrgX1 ant reconf,HEK293 Ca flux,HEK293 Ca counter,HEK293 Ca cntr2
O=C1c2ccc(Br)cc2C(=O)N1c1ccc(Cl)cn1,i,i,i,27,i,i,.,.,.,.
CCCNC(=O)C(NS(=O)(=O)c1cccc2nsnc12)c1ccccc1 (stereo not drawn),i,-6.9*,i,40,i,i,i,i,i,i
CCc1nnc2sc(-c3ccc(NC(=O)c4ccco4)cc3)nn12,i,-8.1*,i,15,i,i,i,i,i,i
O=[N+]([O-])c1ccc(OCCN2CCNCC2)cc1,i,i,i,5,i,i,.,.,.,.
Cc1ccc(-c2ccc(OC(=O)c3ccc(=O)[nH]c3)c(C)c2)cc1,i,i,i,30,i,i,.,.,.,.
C=CCNc1nc(N)c([N+](=O)[O-])c(Nc2cccc(Cl)c2)n1,i,i,i,37,i,i,.,.,.,.
CC(=O)c1ccc(-c2ccc(C(=O)NCC(c3ccc(F)cc3)N3CCOCC3)o2)cc1 (stereo not drawn),i,-8*,i,.,i,i,60%*,i,i,i
O=C1CC(C(=O)O)C2(CCCC2)O1 (stereo not drawn),i,-5.2*,i,.,i,i,i,i,i,i
Cc1[nH]c2ccc(Br)cc2c(=O)c1CN1CCCCCC1,i,i,i,20,i,i,.,.,.,.
CCCCCCn1c(SCCN2CCOCC2)nc2c1c(=O)[nH]c(=O)n2C,i,i,i,-15,i,i,.,.,.,.
CC(=O)c1c(C)[nH]c(C(=O)Nc2nc(-c3ccc(-c4ccccc4)cc3)cs2)c1C,i,-12*,i,-2,i,i,52%*,i,i,i
COc1ccc(-c2n[nH]c(C)c2-c2ccc(Cl)cc2)c(O)c1,i,i,i,-44,i,i,.,.,.,.
CCOC(=O)c1nnn(-c2nonc2-n2cccc2)c1CCl,i,i,i,11,i,i,.,.,.,.
COc1cc(C(=O)Nc2cc3c4c(c2)CC(=O)N4CCC3)cc(OC)c1OC,i,i,i,.,i,i,.,.,.,.
CC(=O)c1ccc(NC(=O)c2cnn3c(C(F)F)cc(C4CC4)nc23)cc1,i,-5*,i,.,i,i,i,i,i,i
COC(=O)c1c(C)oc(C)c(C(=O)OC)c1=O,i,-7*,i,5,i,i,i,i,i,i
O=C(CSc1nnc(NC(=O)c2c(F)cccc2F)s1)Nc1ccc(F)cc1,i,-6.2*,i,3,i,i,i,i,i,i
CNc1c(C(=O)O)ccc2c1C(=O)c1ccccc1C2=O,i,-8.6*,i,-2,i,i,i,i,i,i
O=C(Nc1ccccc1)c1ccc2nc(-c3ccco3)c(-c3ccco3)nc2c1,i,-4.6*,i,-17,i,i,79%*,i,i,i
CC(=O)NS(=O)(=O)c1ccc(NC(=S)NC(=O)Cc2ccccc2)cc1,i,-6.1*,i,-16,i,i,i,i,i,i
CN1C(C)(C)CCCC1(C)C,i,-7*,.,.,i,.,77%*,i,i,i
O=C(CN1C(=O)NC2(CCCCC2)C1=O)N1CCN(S(=O)(=O)c2ccccc2)CC1,i,-5.5*,i,28,i,i,i,i,i,i
Cc1ccccc1NC(=O)C1C2/C=C\CCCCC21 (stereo not drawn),i,-4.5*,i,-6,i,i,i,i,i,i
Cc1nc([N+](=O)[O-])cn1CC(O)c1ccc(-c2ccccc2)cc1 (stereo not drawn),i,i,i,23,i,i,.,.,.,.
CCOc1ccc(OCCN2C(=O)NC3(CCCc4ccccc43)C2=O)cc1 (stereo not drawn),i,-5.5*,i,-2,i,i,i,i,i,i
SMILES,MrgX1 ag,MrgX1 antagonist,RGS4 act,PHOSPHO1 inh,MrgX1 allo act,RGS4 block,MrgX1 ant reconf,HEK293 Ca flux,HEK293 Ca counter,HEK293 Ca cntr2
CSc1cccc(NC(=O)C2CCCN(S(=O)(=O)c3ccc(F)cc3)C2)c1 (stereo not drawn),i,-6.5*,i,-10,i,i,67%*,i,i,i
COc1cc(/C=C2/C(=O)N(c3ccccc3)N=C2C)ccc1OS(=O)(=O)c1ccccc1,i,i,i,-26,i,i,.,.,.,.
CC1=NNC(=O)C1C(c1cccc(O)c1)C(C#N)C#N (stereo not drawn),i,i,i,4,i,i,.,.,.,.
Cc1cccnc1CCNC(=O)c1ccc(OC2CCN(Cc3ccccn3)CC2)cc1,i,-10*,i,18,i,i,i,i,i,i
Cc1c(C(=O)NCc2ccccc2)c(-c2ccccc2)nn1-c1ccccc1,i,i,i,7,i,i,.,.,.,.
O=C(NCc1ccccc1)C(=O)NCC1CCCN1S(=O)(=O)c1cccs1 (stereo not drawn),i,-16*,i,.,i,i,i,i,i,i
CN(C(=O)c1cccc(Br)c1)C1CCS(=O)(=O)C1 (stereo not drawn),i,-4.5*,i,.,i,i,i,i,i,i
COC(=O)c1ccccc1NC(=O)c1ccc2c(c1)OCCCO2,i,-10*,i,43,i,i,i,i,i,i

# Compound activity: PubChem, several laboratories
